In ChEMBL document CHEMBL2177098, “Synthesis and evaluation of novel ¹⁸F labeled 2-pyridinylbenzoxazole and 2-pyridinylbenzothiazole derivatives as ligands for positron emission tomography (PET) imaging of β-amyloid plaques” (J Med Chem, 2012):
pKi: −log10 of the molar value. The source made the active and inactive calls. The rule behind the calls is not given here.

Tests used:
[1] = Displacement of [125I]-IMPY from amyloid beta (1 to 42) fibrils after 2 hrs by gamma-counting analysis
How it was run: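 Competition binding with aggregated Aβ1-42 fibrils and [125I]IMPY (60000−100000 cpm/100 μL) in 0.05% BSA (1 mL total); inhibitors 10⁻⁴−10^−8.5 M in ethanol. Incubated 37 °C for 2 h, then GF/B vacuum filtration with PBS (0.02 M, pH 7.4) washes and γ counting. Three repeats; IC50 converted to Ki by Cheng−Prusoff.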

[2] = species: Mus musculus; assay: Binding affinity to amyloid beta plaques in transgenic C57BL6 mouse hippocampus expressing APP Swedish mutant/PSEN1 at 370 KBq/100 ul after 1 hr by thioflavinS-staining method; assay type: tissue-based; settings: tested as the 18F-labelled form
How it was run: (§1)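 Paraffin brain sections from 12-month-old Tg mice (C57BL6, APPswe/PSEN1) and age-matched controls, deparaffinized through xylene and graded ethanol, then PBS (0.2 M, pH 7.4) 30 min. Incubated with 18F tracer (370 KBq per 100 μL) 1 h at room temperature, washed in 40% EtOH, rinsed in water, then phosphor plate exposure 2 h. The same sections were afterwards stained with 0.125% thioflavin S in 10% EtOH for 3 min and washed in 40% EtOH.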

[3] = species: Mus musculus; assay: Binding affinity to amyloid beta plaques in transgenic C57BL6 mouse hippocampus expressing APP Swedish mutant/PSEN1 at 370 KBq/100 ul after 1 hr by autoradiographic analysis; assay type: tissue-based; settings: tested as the 18F-labelled form; how it was run: as §1
[4] = target: Amyloid-beta precursor protein (Homo sapiens) (UniProt P05067); assay: Binding affinity to amyloid beta plaques in Alzheimer patient brain at 370 KBq/100 ul after 1 hr by autoradiographic analysis; settings: tested as the 18F-labelled form
[5] = species: Mus musculus; assay: Binding affinity to amyloid beta plaques in transgenic C57BL6 mouse cortex expressing APP Swedish mutant/PSEN1 at 370 KBq/100 ul after 1 hr by autoradiographic analysis; settings: tested as the 18F-labelled form; how it was run: as §1
[6] = species: Mus musculus; assay: Binding affinity to amyloid beta plaques in transgenic C57BL6 mouse cortex expressing APP Swedish mutant/PSEN1 at 370 KBq/100 ul after 1 hr by thioflavinS-staining method; settings: tested as the 18F-labelled form; how it was run: as §1

Sequence of Amyloid-beta precursor protein (Homo sapiens) (P05067 whole entry): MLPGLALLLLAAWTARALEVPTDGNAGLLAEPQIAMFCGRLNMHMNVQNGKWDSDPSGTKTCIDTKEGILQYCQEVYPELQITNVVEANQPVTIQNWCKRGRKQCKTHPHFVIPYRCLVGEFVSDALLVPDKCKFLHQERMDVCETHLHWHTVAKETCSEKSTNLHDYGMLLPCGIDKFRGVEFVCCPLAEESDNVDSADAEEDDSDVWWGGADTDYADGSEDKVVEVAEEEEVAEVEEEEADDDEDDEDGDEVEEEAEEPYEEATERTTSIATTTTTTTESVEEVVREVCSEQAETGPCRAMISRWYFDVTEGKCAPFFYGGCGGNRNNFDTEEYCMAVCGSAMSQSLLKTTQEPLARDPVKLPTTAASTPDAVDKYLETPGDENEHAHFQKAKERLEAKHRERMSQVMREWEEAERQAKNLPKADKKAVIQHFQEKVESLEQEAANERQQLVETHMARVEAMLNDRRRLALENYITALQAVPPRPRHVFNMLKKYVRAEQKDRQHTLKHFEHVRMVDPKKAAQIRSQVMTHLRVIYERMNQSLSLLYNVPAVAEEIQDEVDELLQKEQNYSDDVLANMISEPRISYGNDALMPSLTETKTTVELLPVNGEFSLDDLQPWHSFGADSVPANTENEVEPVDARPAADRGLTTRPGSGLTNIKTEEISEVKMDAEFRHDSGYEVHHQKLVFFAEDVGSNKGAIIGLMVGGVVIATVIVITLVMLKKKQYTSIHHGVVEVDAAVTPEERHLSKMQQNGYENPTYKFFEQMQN

pKi [1]: 7.11
Activity [2]: Active
Activity [3]: Active
Activity [4]: Active
Activity [5]: Active
Activity [6]: Active
SMILES: CNc1ccc(-c2nc3cc(OCCOCCOCCF)ccc3o2)cn1
